Series [1] can be described thus: Octanol-buffer partition coefficient, log P of the compound by LC/MS/MS based shake flask method. In kind it is physicochemical.
The subject of series [2] is Rattus norvegicus. Put plainly: Dose normalized drug uptake in Wistar rat at 10 mg/kg, po bid measured up to 7 hrs by LC/MS/MS analysis. In kind it is ADME, organism-based, Wister. The note with it: in vivo.
Series [3] deals with Mus musculus. Kind of series: Immunomodulatory activity in mouse assessed as reduction in plasmacytoid dendritic cells in splenocyte at 3 to 30 mg/kg administered via oral gavage bid at 8 and 16 hrs dosing interval between first and second dose respectively for 11 days measured 16 hrs post last dose on day 12 by B220 staining based flow cytometry. In kind it is functional, organism-based. In short, it runs like this: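 Mice gavaged with compound in 0.5% MC:0.5% Tween or PEG:D5W 3:1. Spleens dissociated in GentleMACS, filtered at 40 μm, ACK red-cell lysis, counted; 1 × 10^6 splenocytes stained 30 min on ice in HBSS/2% FBS/5 mM EDTA with antimouse panels for B-cell subsets (B220, CD21, CD23, IgM, IgD) or dendritic cells (PDCA1, CD11c, MHCII, lineage markers); analyzed on Fortessa flow cytometer.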
In general terms: Flow cytometry measures light scatter and fluorescence of single cells or particles in a stream.

A short description of series [4]: Total concentration in Lewis rat blood at 3 mg/kg, po bid after 24 hrs by LC/MS/MS analysis. Type of series: ADME, organism-based. The note with it: read-out: Drug uptake.
Series [5] is described as follows: Total concentration in Lewis rat blood at 30 mg/kg, po bid after 24 hrs by LC/MS/MS analysis. In kind it is ADME, organism-based. The note with it: read-out: Drug uptake.
The nature of series [6]: Total concentration in Lewis rat blood at 1 mg/kg, po bid after 24 hrs by LC/MS/MS analysis. In kind it is ADME, organism-based. The note with it: read-out: Drug uptake.
Series [7] deals with Rattus norvegicus. Kind of series: In vivo inhibition of SPPL2a in Lewis rat assessed as accumulation of CD74/p8 in blood at 3 mg/kg first dose administered via oral gavage followed by second dose after 8 hrs measured 16 hrs post second dose by Western blot method. In kind it is functional, organism-based. In short, it runs like this:
(§1)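 Rat blood (200 μL) red cells lysed with RBC lysis buffer three times, pellet lysed in Tris pH 6.8/NaCl/EDTA/Triton X-100/deoxycholate with protease inhibitors; Western blot for CD74/p8 with affinity-purified antibody specific for rat CD74/p8 at 1:200.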
Background: In western blotting, separated proteins are transferred to a membrane and probed.

The subject of series [8] is Rattus norvegicus. Put plainly: In vivo inhibition of SPPL2a in Lewis rat assessed as accumulation of CD74/p8 in blood at 1 mg/kg first dose administered via oral gavage followed by second dose after 8 hrs measured 16 hrs post second dose by Western blot method. Type of series: functional, organism-based. In short, it runs like this: as §1
Series [9] deals with Mus musculus. Put plainly: Immunomodulatory activity in mouse assessed as reduction in total B cells in splenocyte administered via oral gavage bid at 8 and 16 hrs dosing interval between first and second dose respectively for 11 days measured 16 hrs post last dose on day 12 by B220 staining based flow cytometry. Type of series: functional, cell-based.
A short description of series [10]: Total plasma concentration in mouse at 3 mg/kg administered via oral gavage measured after 16 hrs post dose by LC/MS/MS analysis. Type of series: ADME, organism-based. In short, it runs like this: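 Mice dosed by oral gavage in 0.5% MC:0.5% Tween or PEG:D5W 3:1. 50 μL blood taken retro-orbitally into LiHep tubes; in chronically dosed animals the trough sample came before the morning dose. Kept on ice, plasma separated by centrifugation at 2823g, 5 min, stored at −20 °C until analysis.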

The target of series [11] is T1, Signal peptide peptidase-like 2A (Rattus norvegicus, UniProt D3ZNG3).
T1 sequence (D3ZNG3 whole entry): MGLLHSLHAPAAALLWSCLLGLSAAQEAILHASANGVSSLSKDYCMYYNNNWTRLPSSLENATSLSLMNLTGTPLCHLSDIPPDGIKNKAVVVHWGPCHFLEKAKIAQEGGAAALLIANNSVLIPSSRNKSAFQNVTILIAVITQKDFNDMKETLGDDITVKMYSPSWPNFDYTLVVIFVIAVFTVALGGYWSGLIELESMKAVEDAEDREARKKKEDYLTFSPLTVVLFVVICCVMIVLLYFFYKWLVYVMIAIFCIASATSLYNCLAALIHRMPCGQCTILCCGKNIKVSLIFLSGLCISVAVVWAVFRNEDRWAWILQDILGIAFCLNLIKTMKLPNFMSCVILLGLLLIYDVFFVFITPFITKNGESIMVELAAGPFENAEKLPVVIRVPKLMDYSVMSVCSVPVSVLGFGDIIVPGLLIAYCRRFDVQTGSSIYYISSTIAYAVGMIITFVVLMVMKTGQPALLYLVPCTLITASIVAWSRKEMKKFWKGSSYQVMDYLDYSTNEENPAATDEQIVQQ
Put plainly: Inhibition of rat SPPL2a expressed in human U2OS cells using EGFP-labeled TNFalpha (1 to 77 residues) NLS as substrate after 24 hrs by Hoechst staining based high content imaging assay. Type of series: cell-based. In short, it runs like this: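 Stable U-2 OS line with constitutive rat SPPL2a and doxycycline-inducible rat TNFα(aa1-77)-NTF–EGFP-NLS; 3000 cells/well, 3–4 h at 37 °C, then inhibitor in doxycycline medium, 11-point, 100 μM–1 nM final (0.9% DMSO, 5 μg/mL doxycycline), 24 h. PFA fixation, Hoechst nuclei; nuclear minus cytoplasmic-ring EGFP intensity. Normalised to DMSO and reference-inhibitor controls; IC50 by nonlinear regression.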

Series [12] is described as follows: Stability in mouse liver microsomes at […] preincubated for 3 mins followed by NADPH addition measured after 1 hr in presence of GSH and [13C2-15N-glycine]-GSH by HPLC/MS method. Type of series: ADME, microsome. The note with it: read-out: Stability. In general terms: Microsomes from liver hold many membrane-bound enzymes, among them those of drug oxidation.

Series [13] can be described thus: Drug uptake in mouse spleen at 30 mg/kg, po administered as single dose after 4 hrs by LC/MS/MS analysis. In kind it is ADME, organism-based. The following applies: read-out: Drug uptake.
Series [14] is described as follows: Volume of distribution at steady state in Balb/c mouse at 5 mg/kg, iv by LC/MS/MS analysis. In kind it is ADME, organism-based. The following applies: in vivo, read-out: Vdss.
Series [15] has as its system Mus musculus. Kind of series: In vivo inhibition of SPPL2a in mouse assessed as increase in CD74/p8 accumulation in splenocytes at 10 to 100 mg/kg, po administered as single dose measured after 4 hrs by Western blot method. Type of series: functional, organism-based.
Series [16] deals with Mus musculus. Put plainly: In vivo inhibition of mouse gamma-secretase assessed as effect on Hes1 mRNA level in thymus up to 100 mg/kg, po administered as single dose by RT-PCR method. Type of series: organism-based. The gist of the method: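 Thymus and jejunum excised into RNALater, 4 °C overnight, washed, frozen at −80 °C; total RNA from 10 mg tissue by MagNA Pure LC; Hes1 measured by TaqMan real-time PCR; significance by two-tailed heteroscedastic Student's t-test.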

Activity calls are given as the source filed them. The rule behind the calls is not given here.

What is called logP is the decadic logarithm of the partition coefficient of the neutral form, usually between octanol and water. A lower logP goes with a more hydrophilic compound. As a reminder, the IC50 is the concentration at which inhibition is half-maximal.

In [1], `Cc1ncc(F)cc1NC(=O)C[C@H](C(=O)N[C@@H]1C(=O)N2CC3(CC3)CN2C(=O)c2ccccc21)C1CC1` came in with a lipophilicity (logP) of 2.3. Moreover, the Druguptake/dose in the series with Rattus norvegicus [2] came to 421 nM. In addition, in the series with Mus musculus [3], the result was inactive. Further, the concentration at 24 h in series [4] was found to be 231 nM; in [5], 3560 nM; in [6], 49 nM. Moreover, the inhibition result in the series on Rattus norvegicus [7] and in the series on Rattus norvegicus [8] was “Active” in each case. The Activity entry with Mus musculus [9] is “Dose-dependent effect”. In addition, the concentration at 16 h in series [10] was determined as 0.8 nM. This compound had an IC50 in series [11] of 56 nM.

Turning to `Cc1ccccc1NC(=O)C[C@@H](C)C(=O)N[C@@H]1C(=O)N2CCCN2Cc2ccccc21`, in [12], the remaining at 1 h stood at 92%. Further, the concentration at 4 h in series [13] is 434 nM. For the same compound, in [14], the Vd was 1.2 L/kg. The outcome in the series on Mus musculus [15] was Active. In addition, the Activity entry in the series on Mus musculus [16] is on record as “Non-Toxic”.

The values above are taken from ChEMBL document CHEMBL4043282, “Discovery of the First Potent, Selective, and Orally Bioavailable Signal Peptide Peptidase-Like 2a (SPPL2a) Inhibitor Displaying Pronounced Immunomodulatory Effects In Vivo” (J Med Chem, 2018).
